Two molecules from ChEMBL document CHEMBL2203241, “Natural product-derived antitumor compound phenethyl isothiocyanate inhibits mTORC1 activity via TSC2” (J Nat Prod, 2012) can be followed below.

Test [1] has as its system MCF7. In words: Inhibition of HIF1alpha RNA translation in human MCF7 cells at 10 ug/mL pretreated for 1 hr prior to metabolic labeling by SDS-PAGE analysis. In kind it is functional, cell-based. A digest of the protocol:
(§1)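 MCF7 cells held 1 h in DMEM without L-glutamine, cysteine and methionine, with 10% dialysed FCS and 2 mM glutamine. Then pretreated 1 h with compound, cycloheximide 10 μg/mL or DMSO, and labelled 2 h with [35S] amino acids (0.75 MBq/mL) plus CoCl2 100 μM. RIPA lysates immunoprecipitated overnight at 4 °C with anti-HIF1α or isotype IgG; SDS-PAGE, phosphorimaging. Three independent experiments.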

Test [2] concerns the target T1, mTORC1 (Homo sapiens) (UniProt P42345+Q8N122+Q9BVC4). In words: Inhibition of mTORC1 in human MCF7 cells assessed as reduction of p70S6K phosphorylation at 20 uM after 15 mins by immunoblotting analysis. In kind it is cell-based. A digest of the protocol: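 MCF7 cells exposed to 20 μM compound or DMSO over a time course; p70 S6K phosphorylation read by immunoblotting.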

For test [3], the target named is T1, mTORC1 (Homo sapiens). In words: Inhibition of mTORC1 in human MCF7 cells assessed as reduction of 4E-BP1 phosphorylation after 3 hrs by immunoblotting analysis. It counts as cell-based. In a few lines: (§2)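 MCF7 cells exposed to a concentration series, DMSO or nothing for 3 h, then immunoblotted. Repeated measures ANOVA with Tukey's test.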
For orientation: A western blot detects proteins with antibodies after separation by electrophoresis.

Test [4] concerns the target T2, Hypoxia inducible factors; HIF-1-alpha, HIF-2-alpha (Homo sapiens, UniProt Q16665+Q99814). In words: Inhibition of Serine/threonine-protein kinase mTOR complex 1-mediated HIF1alpha RNA translation in human MCF7 cells at 20 uM pretreated for 1 hr prior to metabolic labeling by SDS-PAGE analysis. In kind it is cell-based. A digest of the protocol: as §1
The test system of test [5] is MCF7. In words: Induction of Akt phosphorylation at threonine 308 in human MCF7 cells after 4 hrs by immunoblotting analysis relative to total Akt. In kind it is cell-based. A digest of the protocol:
(§3)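 MCF7 cells given 20 μM compound or DMSO for up to 4 h. Immunoblots for phospho-AKT T308, phospho-AKT S473, total AKT and β-actin. Phospho signals normalised to total AKT; total AKT normalised to β-actin. Mean ± SD of three independent experiments; repeated measures ANOVA with Tukey's test.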

In test [6] the test system is MEF. In words: Effect on mTORC2 in p53-/-TSC2+/+ MEF cells assessed as Akt phosphorylation at serine 473 after 3 hrs by immunoblotting analysis. In kind it is cell-based. The following applies: Mus musculus. In a few lines: (§4)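 p53−/−TSC2+/+ and p53−/−TSC2−/− MEFs in standard serum-containing medium exposed to compound, DMSO (matched to 20 μM) or nothing for 3 h. Immunoblots probed for phospho-AKT S473, total AKT, phospho-NDRG1 T346 and total NDRG1, with HSC70 as loading control.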

In test [7] the test system is MEF. In words: Inhibition of growth in TSC2-deficient MEF cells after 6 days. It counts as functional, cell-based. The note with it: Mus musculus, 144 h. In a few lines: (§5)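 Growth assay: p53−/−TSC2−/− and control MEFs plated at 1000 cells/well and treated next day with compound, DMSO or nothing. After 6 days relative cell number read by CellTiter 96 AQueous One, expressed as % of untreated. IC50 from curve fit; mean ± SD of three independent experiments.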

The test system of test [8] is MEF. In words: Inhibition of mTORC1 in MEF cells assessed as reduction of p70S6K phosphorylation at threonine 389 at 2.5 to 5 uM after 3 hrs by immunoblotting analysis. It counts as cell-based. The following applies: Mus musculus. A digest of the protocol:
(§6)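 PTEN+/+ and PTEN−/− MEFs exposed to a concentration series, DMSO or nothing for 3 h. Immunoblots for phospho-p70 S6K T389, total p70 S6K and β-actin.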

Test [9] deals with MEF. In words: Inhibition of mTORC1 in PTEN-/- MEF cells assessed as reduction of p70S6K phosphorylation after 3 hrs by immunoblotting analysis. It counts as cell-based. The following applies: Mus musculus. A digest of the protocol:
as §6

Test [10] addresses AMP-activated protein kinase, AMPK (Homo sapiens) (UniProt P54646+O43741+P54619+Q9UGJ0+Q9Y478+Q13131+Q9UGI9). In words: Induction of AMPK phosphorylation at threonine 172 in human MCF7 cells after 3 hrs by immunoblotting analysis. It counts as cell-based.
For test [11], the target named is T2, Hypoxia inducible factors; HIF-1-alpha, HIF-2-alpha. In words: Inhibition of Serine/threonine-protein kinase mTOR complex 1-mediated HIF1alpha RNA translation in human MCF7 cells pretreated for 1 hr prior to metabolic labeling by SDS-PAGE analysis. It counts as cell-based. A digest of the protocol: as §1
Test [12] concerns MCF7. In words: Increase in mTORC2 activity in human MCF7 cells induction of Akt phosphorylation at serine 473 after 4 hrs by immunoblotting analysis. It counts as cell-based. A digest of the protocol:
as §3

Test [13] concerns MEF. In words: Increase in mTORC2 activity in p53-/-TSC2-/- MEF cells assessed as […] in NDRG1 phosphorylation at threonine 346 after 3 hrs by immunoblotting analysis. It counts as cell-based. The note with it: Mus musculus. In a few lines:
as §4

In test [14] the test system is MEF. In words: Inhibition of growth in wild type MEF cells after 6 days. In kind it is functional, cell-based. The note with it: Mus musculus, 144 h. In a few lines:
as §5

For test [15], the system named is MEF. In words: Inhibition of mTORC1 in PTEN+/+ MEF cells assessed as reduction of p70S6K phosphorylation after 3 hrs by immunoblotting analysis. It counts as cell-based. The following applies: Mus musculus. A digest of the protocol:
as §6

In test [16] the test system is MEF. In words: Increase in mTORC2 activity in p53-/-TSC2-/- MEF cells assessed as […] of Akt phosphorylation at serine 473 after 3 hrs by immunoblotting analysis. In kind it is cell-based. The note with it: Mus musculus. A digest of the protocol: as §4
The target of test [17] is T1, mTORC1 (Homo sapiens). In words: Inhibition of mTORC1 in human MCF7 cells assessed as reduction of p70S6K phosphorylation at threonine 389 after 3 hrs by immunoblotting analysis. In kind it is cell-based. In a few lines:
as §2

The test system of test [18] is MEF. In words: Inhibition of mTORC1 in p53-/-TSC2+/+ MEF cells assessed as reduction of p70S6K phosphorylation at threonine 389 after 3 hrs by immunoblotting analysis. In kind it is cell-based. The following applies: Mus musculus. In a few lines:
(§7)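 p53−/−TSC2+/+ and p53−/−TSC2−/− MEFs in standard serum-containing medium exposed to a concentration series, DMSO (matched to 20 μM) or nothing for 3 h. Immunoblots for phospho-p70 S6K T389, total p70 S6K and β-actin. Mean ± SD of three independent experiments; ANOVA with Tukey's test within each line, t test between lines.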

The test system of test [19] is MEF. In words: Inhibition of mTORC1 in p53-/-TSC+/+ MEF cells assessed as reduction of p70S6K phosphorylation after 3 hrs by immunoblotting analysis. It counts as cell-based. The following applies: Mus musculus. A digest of the protocol: as §7
Test [20] deals with MEF. In words: Inhibition of mTORC1 in p53-/-TSC2-/- MEF cells assessed as reduction of p70S6K phosphorylation at threonine 389 after 3 hrs by immunoblotting analysis. The note with it: Mus musculus. It counts as cell-based. In a few lines:
as §7

The test system of test [21] is MEF. In words: Effect on mTORC2 in p53-/-TSC2+/+ MEF cells assessed as as NDRG1 phosphorylation at threonine 346 after 3 hrs by immunoblotting analysis. The following applies: Mus musculus. In kind it is cell-based. A digest of the protocol: as §4
For test [22], the target named is Mitogen-activated protein kinase; ERK1/ERK2 (Homo sapiens) (UniProt P27361+P28482). In words: Induction of ERK1/2 phosphorylation at threonine 202/tyrosine 204 in human MCF7 cells after 3 hrs by immunoblotting analysis. It counts as cell-based.
Sequence of Mitogen-activated protein kinase; ERK1/ERK2 (Homo sapiens) (P27361 whole entry, looked up): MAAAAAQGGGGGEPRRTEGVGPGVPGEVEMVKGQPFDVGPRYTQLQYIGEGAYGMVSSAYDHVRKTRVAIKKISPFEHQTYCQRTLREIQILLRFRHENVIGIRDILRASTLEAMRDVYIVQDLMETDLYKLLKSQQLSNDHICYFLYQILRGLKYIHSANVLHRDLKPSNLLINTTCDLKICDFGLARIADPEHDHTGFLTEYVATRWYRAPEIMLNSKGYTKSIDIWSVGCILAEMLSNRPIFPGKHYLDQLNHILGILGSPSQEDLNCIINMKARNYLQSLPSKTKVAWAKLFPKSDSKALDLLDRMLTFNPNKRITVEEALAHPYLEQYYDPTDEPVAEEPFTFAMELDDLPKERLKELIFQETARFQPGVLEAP
Sequence of Mitogen-activated protein kinase; ERK1/ERK2 (Homo sapiens) (P28482 whole entry, looked up): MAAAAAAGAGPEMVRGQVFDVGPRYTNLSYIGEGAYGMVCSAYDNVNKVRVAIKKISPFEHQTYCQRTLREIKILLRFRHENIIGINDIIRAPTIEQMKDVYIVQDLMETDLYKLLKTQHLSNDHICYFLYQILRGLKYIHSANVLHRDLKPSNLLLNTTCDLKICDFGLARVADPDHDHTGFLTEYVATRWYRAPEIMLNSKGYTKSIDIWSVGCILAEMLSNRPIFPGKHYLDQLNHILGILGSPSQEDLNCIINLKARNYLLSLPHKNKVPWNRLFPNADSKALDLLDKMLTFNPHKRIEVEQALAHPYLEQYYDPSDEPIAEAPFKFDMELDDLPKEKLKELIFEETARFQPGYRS
The subject of test [23] is MCF7. In words: Inhibition of Akt phosphorylation at threonine 308 in human MCF7 cells at 20 uM after 4 hrs by immunoblotting analysis. In kind it is cell-based. In a few lines: as §3

Molecules are shown by their SMILES. pIC50: −log10 of the molar value. Calls of active or inactive are those of the source. No cut-off for these calls is given here.

T1 sequence (Q8N122 whole entry, looked up, other chains not shown): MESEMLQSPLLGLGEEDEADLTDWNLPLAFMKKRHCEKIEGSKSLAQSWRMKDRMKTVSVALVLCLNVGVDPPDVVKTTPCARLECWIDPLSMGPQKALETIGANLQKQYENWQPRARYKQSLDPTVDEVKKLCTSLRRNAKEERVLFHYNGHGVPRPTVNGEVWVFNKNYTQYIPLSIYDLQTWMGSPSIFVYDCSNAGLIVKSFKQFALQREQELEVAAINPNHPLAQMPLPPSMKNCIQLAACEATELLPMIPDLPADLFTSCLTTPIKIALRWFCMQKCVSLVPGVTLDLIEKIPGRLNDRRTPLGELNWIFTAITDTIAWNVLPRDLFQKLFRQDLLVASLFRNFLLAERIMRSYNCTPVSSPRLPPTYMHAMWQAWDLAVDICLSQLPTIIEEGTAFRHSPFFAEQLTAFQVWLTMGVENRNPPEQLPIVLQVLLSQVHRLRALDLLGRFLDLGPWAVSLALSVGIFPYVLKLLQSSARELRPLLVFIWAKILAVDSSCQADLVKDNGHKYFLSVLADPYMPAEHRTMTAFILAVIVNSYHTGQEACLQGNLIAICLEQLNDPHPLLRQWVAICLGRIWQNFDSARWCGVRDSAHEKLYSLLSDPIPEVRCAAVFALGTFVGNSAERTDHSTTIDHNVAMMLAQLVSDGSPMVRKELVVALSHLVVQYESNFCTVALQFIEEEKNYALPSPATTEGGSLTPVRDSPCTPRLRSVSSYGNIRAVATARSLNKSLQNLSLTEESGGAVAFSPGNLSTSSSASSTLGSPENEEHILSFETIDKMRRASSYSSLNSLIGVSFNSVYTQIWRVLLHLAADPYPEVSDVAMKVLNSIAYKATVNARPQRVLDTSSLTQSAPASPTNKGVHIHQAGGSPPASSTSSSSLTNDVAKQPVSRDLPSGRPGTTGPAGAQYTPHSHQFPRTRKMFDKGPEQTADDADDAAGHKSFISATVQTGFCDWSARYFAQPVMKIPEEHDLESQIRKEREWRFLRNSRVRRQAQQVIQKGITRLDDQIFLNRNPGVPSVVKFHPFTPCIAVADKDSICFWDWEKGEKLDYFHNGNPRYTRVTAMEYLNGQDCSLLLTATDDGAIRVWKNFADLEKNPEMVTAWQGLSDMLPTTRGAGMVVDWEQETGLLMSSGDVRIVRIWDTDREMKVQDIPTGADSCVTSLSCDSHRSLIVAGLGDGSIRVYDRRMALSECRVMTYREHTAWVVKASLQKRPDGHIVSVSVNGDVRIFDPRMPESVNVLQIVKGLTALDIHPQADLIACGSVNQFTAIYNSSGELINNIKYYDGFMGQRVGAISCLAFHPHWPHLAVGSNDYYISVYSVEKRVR
T1 sequence (Q9BVC4 whole entry, looked up, other chains not shown): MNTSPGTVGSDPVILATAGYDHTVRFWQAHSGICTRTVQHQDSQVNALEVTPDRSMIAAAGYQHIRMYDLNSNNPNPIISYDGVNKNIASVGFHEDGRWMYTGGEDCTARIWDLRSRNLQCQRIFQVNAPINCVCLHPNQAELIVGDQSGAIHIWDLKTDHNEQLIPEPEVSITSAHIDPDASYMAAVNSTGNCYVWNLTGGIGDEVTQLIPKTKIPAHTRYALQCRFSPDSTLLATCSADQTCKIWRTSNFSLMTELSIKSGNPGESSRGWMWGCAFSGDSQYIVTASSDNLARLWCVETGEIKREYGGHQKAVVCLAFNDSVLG

For the molecule `C[C@@H]1C[C@@H]([C@H](O)CC2CC(=O)NC(=O)C2)C(=O)[C@@H](C)C1`, in the test on MCF7 [1], the inhibition result is “Active”.
Broadly, the pIC50 is the IC50 on a negative log10 scale, so that one unit is a factor of ten. A lower pIC50 goes with a high IC50. A word on the IC50: it is the concentration needed to halve the response being measured. For `S=C=NCCc1ccccc1` [PHENETHYLISOTHIOCYANATE], the inhibition entry (on mTORC1 (Homo sapiens) [2]; on mTORC1 (Homo sapiens) [3]; in test [4]; with MEF [8]; in the test with MEF [9]; with MEF [15]) was “Active” each time. Besides, the inhibition result on mTORC1 (Homo sapiens) [17], in the test with MEF [18] and in the test on MEF [19] was “Active” in each case. The fold change (FC) in the test with MCF7 [5] turned out to be 3. The result (with MEF [6]; in test [10]; in the test on MEF [21]) was inactive. Also, the pIC50 in the test with MEF [7] was 5.10; in the test on MEF [14], 5.33. The half-inhibitory concentration (IC50) in test [11] came out at 7.5 µM. Moreover, the outcome (in the test on MCF7 [12]; with MEF [13]; with MEF [16]; in [22]) was Active. Moreover, the inhibition entry with MEF [20] and in the test with MCF7 [23] was “inactive” each time.
